Measurements as given in ChEMBL document CHEMBL5058577, “EUbOPEN Chemogenomics Library 2 (Multiplex)” (2022).

Tested on: HEK-293T
Assay: Multiplex assay against HEK293T
Assay type: toxicity, cell-based
Settings: human
Outline: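 Compound was added to live cells that had been stained at seeding with Hoechst33342, BioTracker Green Microtubule Cytoskeleton Dye, MitoTracker Red and Annexin V Alexa Fluor 680, and imaging followed on a CQ1 microscope at 37°C and 5% CO2. CellPathfinder machine-learning gating divided cells into Hoechst high-intensity objects or normal cells, normal cells into healthy, pyknosed or fragmented nuclei, and pyknosed cells into mitotic or apoptotic. Tubulin, mitochondrial-mass and membrane-permeability phenotypes are per cents of healthy-nucleus cells.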

[1] = 12 h, 1 µM, compound concentration 1 uM, replicate 1
[2] = 12 h, 1 µM, compound concentration 1 uM, replicate 2
[3] = 12 h, 10 µM, compound concentration 10 uM, replicate 1
[4] = 12 h, 10 µM, compound concentration 10 uM, replicate 2
[5] = 24 h, 1 µM, compound concentration 1 uM, replicate 1
[6] = 24 h, 1 µM, compound concentration 1 uM, replicate 2
[7] = 24 h, 10 µM, compound concentration 10 uM, replicate 1
[8] = 24 h, 10 µM, compound concentration 10 uM, replicate 2
[9] = 48 h, 1 µM, compound concentration 1 uM, replicate 1
[10] = 48 h, 1 µM, compound concentration 1 uM, replicate 2
[11] = 48 h, 10 µM, compound concentration 10 uM, replicate 1
[12] = 48 h, 10 µM, compound concentration 10 uM, replicate 2

## Cc1ccc(C(C)(O)c2nc3ccccc3s2)c(C)c1 (stereo not given)
[1]
  Population Apoptotic (%): 30%
  Population Fragmented Nuclei (%): 19%
  Population Healthy Nuclei (%): 72%
  Population Hoechst High Intensity Objects (%): 4%
  Population Membrane Permeable-Phenotype (%): 1%
  Population Mitochondria Different-Phenotype (%): 36%
  Population Mitotic Cells (%): 70%
  Population Normal (%): 95%
  Population Pyknosed Nuclei (%): 8%
  Population Tubulin-Different-Phenotype (%): 30%
  Total Cell Count: 483
[2]
  Population Apoptotic (%): 41%
  Population Fragmented Nuclei (%): 4%
  Population Healthy Nuclei (%): 79%
  Population Hoechst High Intensity Objects (%): 5%
  Population Membrane Permeable-Phenotype (%): 0%
  Population Mitochondria Different-Phenotype (%): 63%
  Population Mitotic Cells (%): 58%
  Population Normal (%): 94%
  Population Pyknosed Nuclei (%): 16%
  Population Tubulin-Different-Phenotype (%): 25%
  Total Cell Count: 308
[3]
  Population Apoptotic (%): 56%
  Population Fragmented Nuclei (%): 5%
  Population Healthy Nuclei (%): 82%
  Population Hoechst High Intensity Objects (%): 8%
  Population Membrane Permeable-Phenotype (%): 0%
  Population Mitochondria Different-Phenotype (%): 62%
  Population Mitotic Cells (%): 43%
  Population Normal (%): 91%
  Population Pyknosed Nuclei (%): 12%
  Population Tubulin-Different-Phenotype (%): 44%
  Total Cell Count: 412
[4]
  Population Apoptotic (%): 36%
  Population Fragmented Nuclei (%): 7%
  Population Healthy Nuclei (%): 78%
  Population Hoechst High Intensity Objects (%): 7%
  Population Mitochondria Different-Phenotype (%): 72%
  Population Mitotic Cells (%): 63%
  Population Normal (%): 92%
  Population Pyknosed Nuclei (%): 13%
  Population Tubulin-Different-Phenotype (%): 25%
  Total Cell Count: 318
[5]
  Population Apoptotic (%): 26%
  Population Fragmented Nuclei (%): 18%
  Population Healthy Nuclei (%): 73%
  Population Hoechst High Intensity Objects (%): 3%
  Population Membrane Permeable-Phenotype (%): 1%
  Population Mitochondria Different-Phenotype (%): 15%
  Population Mitotic Cells (%): 73%
  Population Normal (%): 96%
  Population Pyknosed Nuclei (%): 8%
  Population Tubulin-Different-Phenotype (%): 11%
  Total Cell Count: 645
[6]
  Population Apoptotic (%): 32%
  Population Fragmented Nuclei (%): 6%
  Population Healthy Nuclei (%): 85%
  Population Membrane Permeable-Phenotype (%): 0%
  Population Mitochondria Different-Phenotype (%): 36%
  Population Mitotic Cells (%): 67%
  Population Pyknosed Nuclei (%): 7%
  Population Tubulin-Different-Phenotype (%): 16%
  Total Cell Count: 447
[7]
  Population Apoptotic (%): 28%
  Population Fragmented Nuclei (%): 6%
  Population Healthy Nuclei (%): 82%
  Population Hoechst High Intensity Objects (%): 8%
  Population Membrane Permeable-Phenotype (%): 0%
  Population Mitochondria Different-Phenotype (%): 42%
  Population Mitotic Cells (%): 71%
  Population Normal (%): 91%
  Population Pyknosed Nuclei (%): 11%
  Population Tubulin-Different-Phenotype (%): 34%
  Total Cell Count: 487
[8]
  Population Apoptotic (%): 36%
  Population Fragmented Nuclei (%): 10%
  Population Healthy Nuclei (%): 78%
  Population Hoechst High Intensity Objects (%): 6%
  Population Mitochondria Different-Phenotype (%): 63%
  Population Mitotic Cells (%): 63%
  Population Normal (%): 93%
  Population Pyknosed Nuclei (%): 10%
  Population Tubulin-Different-Phenotype (%): 23%
  Total Cell Count: 379
[9]
  Population Apoptotic (%): 17%
  Population Fragmented Nuclei (%): 20%
  Population Healthy Nuclei (%): 73%
  Population Hoechst High Intensity Objects (%): 2%
  Population Membrane Permeable-Phenotype (%): 1%
  Population Mitochondria Different-Phenotype (%): 15%
  Population Mitotic Cells (%): 82%
  Population Normal (%): 97%
  Population Pyknosed Nuclei (%): 5%
  Population Tubulin-Different-Phenotype (%): 12%
  Total Cell Count: 964
[10]
  Population Apoptotic (%): 34%
  Population Fragmented Nuclei (%): 13%
  Population Healthy Nuclei (%): 78%
  Population Hoechst High Intensity Objects (%): 3%
  Population Mitochondria Different-Phenotype (%): 22%
  Population Mitotic Cells (%): 65%
  Population Normal (%): 96%
  Population Pyknosed Nuclei (%): 8%
  Population Tubulin-Different-Phenotype (%): 11%
  Total Cell Count: 621
[11]
  Population Apoptotic (%): 33%
  Population Fragmented Nuclei (%): 14%
  Population Healthy Nuclei (%): 76%
  Population Hoechst High Intensity Objects (%): 2%
  Population Membrane Permeable-Phenotype (%): 0%
  Population Mitochondria Different-Phenotype (%): 28%
  Population Mitotic Cells (%): 66%
  Population Normal (%): 97%
  Population Pyknosed Nuclei (%): 9%
  Population Tubulin-Different-Phenotype (%): 18%
  Total Cell Count: 713
[12]
  Population Apoptotic (%): 50%
  Population Fragmented Nuclei (%): 13%
  Population Healthy Nuclei (%): 80%
  Population Hoechst High Intensity Objects (%): 3%
  Population Membrane Permeable-Phenotype (%): 1%
  Population Mitochondria Different-Phenotype (%): 33%
  Population Mitotic Cells (%): 50%
  Population Normal (%): 96%
  Population Pyknosed Nuclei (%): 5%
  Population Tubulin-Different-Phenotype (%): 13%
  Total Cell Count: 508

## CN(C)c1ccnc2sc3c(=O)n(N4CCCCCC4)cnc3c12
[1]
  Population Apoptotic (%): 45%
  Population Fragmented Nuclei (%): 9%
  Population Healthy Nuclei (%): 76%
  Population Hoechst High Intensity Objects (%): 4%
  Population Membrane Permeable-Phenotype (%): 1%
  Population Mitochondria Different-Phenotype (%): 50%
  Population Mitotic Cells (%): 54%
  Population Normal (%): 95%
  Population Pyknosed Nuclei (%): 13%
  Population Tubulin-Different-Phenotype (%): 43%
  Total Cell Count: 360
[2]
  Population Apoptotic (%): 51%
  Population Fragmented Nuclei (%): 5%
  Population Healthy Nuclei (%): 82%
  Population Hoechst High Intensity Objects (%): 8%
  Population Membrane Permeable-Phenotype (%): 0%
  Population Mitochondria Different-Phenotype (%): 67%
  Population Mitotic Cells (%): 48%
  Population Normal (%): 91%
  Population Pyknosed Nuclei (%): 12%
  Population Tubulin-Different-Phenotype (%): 25%
  Total Cell Count: 335
[3]
  Population Apoptotic (%): 36%
  Population Fragmented Nuclei (%): 4%
  Population Healthy Nuclei (%): 81%
  Population Hoechst High Intensity Objects (%): 10%
  Population Membrane Permeable-Phenotype (%): 0%
  Population Mitochondria Different-Phenotype (%): 78%
  Population Mitotic Cells (%): 63%
  Population Normal (%): 89%
  Population Pyknosed Nuclei (%): 14%
  Population Tubulin-Different-Phenotype (%): 79%
  Total Cell Count: 387
[4]
  Population Apoptotic (%): 59%
  Population Fragmented Nuclei (%): 9%
  Population Healthy Nuclei (%): 72%
  Population Hoechst High Intensity Objects (%): 13%
  Population Mitochondria Different-Phenotype (%): 76%
  Population Mitotic Cells (%): 40%
  Population Normal (%): 86%
  Population Pyknosed Nuclei (%): 17%
  Population Tubulin-Different-Phenotype (%): 59%
  Total Cell Count: 308
[5]
  Population Apoptotic (%): 30%
  Population Fragmented Nuclei (%): 10%
  Population Healthy Nuclei (%): 76%
  Population Hoechst High Intensity Objects (%): 4%
  Population Membrane Permeable-Phenotype (%): 1%
  Population Mitochondria Different-Phenotype (%): 27%
  Population Mitotic Cells (%): 70%
  Population Normal (%): 95%
  Population Pyknosed Nuclei (%): 12%
  Population Tubulin-Different-Phenotype (%): 24%
  Total Cell Count: 510
[6]
  Population Apoptotic (%): 25%
  Population Fragmented Nuclei (%): 7%
  Population Healthy Nuclei (%): 84%
  Population Hoechst High Intensity Objects (%): 5%
  Population Membrane Permeable-Phenotype (%): 0%
  Population Mitochondria Different-Phenotype (%): 51%
  Population Mitotic Cells (%): 74%
  Population Normal (%): 94%
  Population Pyknosed Nuclei (%): 7%
  Population Tubulin-Different-Phenotype (%): 22%
  Total Cell Count: 470
[7]
  Population Apoptotic (%): 42%
  Population Fragmented Nuclei (%): 7%
  Population Healthy Nuclei (%): 76%
  Population Hoechst High Intensity Objects (%): 8%
  Population Membrane Permeable-Phenotype (%): 0%
  Population Mitochondria Different-Phenotype (%): 80%
  Population Mitotic Cells (%): 57%
  Population Normal (%): 91%
  Population Pyknosed Nuclei (%): 16%
  Population Tubulin-Different-Phenotype (%): 71%
  Total Cell Count: 428
[8]
  Population Apoptotic (%): 66%
  Population Fragmented Nuclei (%): 10%
  Population Healthy Nuclei (%): 74%
  Population Hoechst High Intensity Objects (%): 13%
  Population Mitochondria Different-Phenotype (%): 75%
  Population Mitotic Cells (%): 33%
  Population Normal (%): 86%
  Population Pyknosed Nuclei (%): 15%
  Population Tubulin-Different-Phenotype (%): 53%
  Total Cell Count: 359
[9]
  Population Apoptotic (%): 27%
  Population Fragmented Nuclei (%): 13%
  Population Healthy Nuclei (%): 78%
  Population Hoechst High Intensity Objects (%): 2%
  Population Membrane Permeable-Phenotype (%): 0%
  Population Mitochondria Different-Phenotype (%): 23%
  Population Mitotic Cells (%): 72%
  Population Normal (%): 97%
  Population Pyknosed Nuclei (%): 7%
  Population Tubulin-Different-Phenotype (%): 14%
  Total Cell Count: 721
[10]
  Population Apoptotic (%): 20%
  Population Fragmented Nuclei (%): 11%
  Population Healthy Nuclei (%): 82%
  Population Hoechst High Intensity Objects (%): 3%
  Population Membrane Permeable-Phenotype (%): 2%
  Population Mitochondria Different-Phenotype (%): 31%
  Population Mitotic Cells (%): 80%
  Population Normal (%): 96%
  Population Pyknosed Nuclei (%): 6%
  Population Tubulin-Different-Phenotype (%): 15%
  Total Cell Count: 663
[11]
  Population Apoptotic (%): 70%
  Population Fragmented Nuclei (%): 15%
  Population Healthy Nuclei (%): 72%
  Population Hoechst High Intensity Objects (%): 8%
  Population Membrane Permeable-Phenotype (%): 0%
  Population Mitochondria Different-Phenotype (%): 66%
  Population Mitotic Cells (%): 29%
  Population Normal (%): 91%
  Population Pyknosed Nuclei (%): 12%
  Population Tubulin-Different-Phenotype (%): 54%
  Total Cell Count: 497
[12]
  Population Apoptotic (%): 57%
  Population Fragmented Nuclei (%): 11%
  Population Healthy Nuclei (%): 75%
  Population Hoechst High Intensity Objects (%): 6%
  Population Mitochondria Different-Phenotype (%): 63%
  Population Mitotic Cells (%): 42%
  Population Normal (%): 93%
  Population Tubulin-Different-Phenotype (%): 45%
  Total Cell Count: 450
